This is an account of results in ChEMBL document CHEMBL1124288, “Synthesis and analgesic properties of N-substituted trans-4a-aryldecahydroisoquinolines” (J Med Chem, 1988).

One assay deals with Mus musculus. The experiment in a line: Dose (sc) required for 50% reduction in frequency of writhing in mouse writhing analgesia test. The format is functional.
For another assay, the system named is Rattus norvegicus. The assay can be described thus: Dose (sc) required for a 2-s increase in reaction time in rat tail heat analgesia test. The format is functional.
The target in assay [1] is Kappa-type opioid receptor (Cavia porcellus) (UniProt P41144). The experiment in a line: Percent displacement of [3H]EKC from Opioid receptor kappa 1 in guinea pig cortex at 1000 nM conc. of compound. Background: Loss of bound radioactivity is the signal in a displacement assay; it reports binding, not function.
Assay [2] has the same target. The assay can be described thus: Percent displacement of [3H]EKC from Opioid receptor kappa 1 in guinea pig cortex at 100 nM conc. of compound.
The target of assay [3] is Mu-type opioid receptor (Rattus norvegicus) (UniProt P33535). The assay can be described thus: Binding affinity to Opioid receptor mu 1 in rat brain using [3H]NAL as radioligand. The format is tissue-based. The procedure, abridged:
(§1)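 μ sites labelled with [3H]naloxone in rat brain homogenates. The assay details are given in an earlier report.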

Assay [4] shares this target. The assay can be described thus: Percent displacement of [3H]-NAL from Opioid receptor mu 1 in rat brain at 1000 nM conc. of compound. In kind it is tissue-based.
The target is the same in assay [5]. The experiment in a line: Binding affinity to mu opioid receptor in rat brain using [3H]NAL as radioligand. The format is tissue-based. The procedure, abridged:
as §1

In another assay the target is Mu-type opioid receptor (Rattus norvegicus, UniProt P33535). The assay can be described thus: Binding affinity to Opioid receptor mu 1 in rat brain using [3H]-NAL as radioligand. The format is tissue-based. The procedure, abridged: as §1
Assay [6] addresses Kappa-type opioid receptor (Cavia porcellus, UniProt P41144). The experiment in a line: Binding affinity to Opioid receptor kappa 1 in guinea pig cortex using [3H]EKC as radioligand.
For assay [7], the target named is Mu-type opioid receptor (Rattus norvegicus) (UniProt P33535). The experiment in a line: Percent displacement of [3H]NAL from Opioid receptor mu 1 at 1000 nM conc. of compound.
The target in assay [8] is Kappa-type opioid receptor (Cavia porcellus) (UniProt P41144). The experiment in a line: Percent displacement of [3H]EKC from Opioid receptor kappa 1 at 1000 nM conc. of compound.
For assay [9] the target is unchanged. The experiment in a line: Percent displacement of [3H]EKC from Opioid receptor kappa 1 at 100 nM conc. of compound.
Setting [10] is: Mus musculus, sc, read-out: ED50.

Some results are limits rather than exact numbers.

Chain of Mu-type opioid receptor (Rattus norvegicus) (P33535 whole entry): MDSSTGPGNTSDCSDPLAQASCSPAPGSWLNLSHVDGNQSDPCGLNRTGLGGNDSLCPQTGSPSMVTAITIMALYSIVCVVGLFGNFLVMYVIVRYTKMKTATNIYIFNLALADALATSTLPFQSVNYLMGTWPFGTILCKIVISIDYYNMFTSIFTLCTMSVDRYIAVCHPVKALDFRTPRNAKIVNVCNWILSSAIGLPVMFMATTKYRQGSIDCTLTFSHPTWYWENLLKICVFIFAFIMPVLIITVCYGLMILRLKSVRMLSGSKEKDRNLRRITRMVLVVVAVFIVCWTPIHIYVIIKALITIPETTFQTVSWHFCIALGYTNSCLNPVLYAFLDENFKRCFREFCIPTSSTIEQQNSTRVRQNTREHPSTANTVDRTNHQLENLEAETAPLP
Chain of Mu-type opioid receptor (P33535 whole entry): as above
Chain of Kappa-type opioid receptor (Cavia porcellus) (P41144 whole entry): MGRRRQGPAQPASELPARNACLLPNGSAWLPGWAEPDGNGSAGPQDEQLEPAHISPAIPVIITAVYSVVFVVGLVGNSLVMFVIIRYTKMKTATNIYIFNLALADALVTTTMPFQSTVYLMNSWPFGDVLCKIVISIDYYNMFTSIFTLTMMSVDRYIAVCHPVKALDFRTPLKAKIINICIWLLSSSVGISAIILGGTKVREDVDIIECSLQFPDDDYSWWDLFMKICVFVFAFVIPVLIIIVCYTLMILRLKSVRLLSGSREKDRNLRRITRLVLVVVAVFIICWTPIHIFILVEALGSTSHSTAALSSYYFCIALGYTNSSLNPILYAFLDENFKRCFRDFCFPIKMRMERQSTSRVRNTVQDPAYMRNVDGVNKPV
Chain of Kappa-type opioid receptor (P41144 whole entry): as above

As a reminder, the ED50 is the dose that gives a 50% effect, or the effect in half of the subjects. Consider `CCCN1CCC2(c3cccc(O)c3)CCCC[C@H]2C1` (some centres not stated), for which, in the assay on Mus musculus (setting [10]), the ED50 was determined as 1.5 mg/kg. The molecule further gave an ED2sec in the assay with Rattus norvegicus of 1.3 mg/kg.
Take `Oc1cccc(C23CCCC[C@H]2CN(CC2CCC2)CC3)c1` (some centres not stated): the ED50 with Mus musculus (setting [10]) was determined as 0.6 mg/kg.
With `CCCN1CCC2(c3cccc(O)c3)CCCC[C@H]2C1` (single isomer, unassigned; (-)) [listing 1 of 2 here], the values for the Displacement in assay [1] and in assay [2] were 46% and 12%, respectively.
Turning to `Oc1cccc(C23CCCC[C@H]2CN(CC2CC2)CC3)c1` (single isomer, unassigned; (+)) [listing 1 of 2 here], the Displacement in [3] amounted to 4%; in assay [4] it was 35%; in assay [1] it was 32%; in assay [2] it was 5%.
On to `CCN1CCC2(c3cccc(O)c3)CCCC[C@H]2C1` (single isomer, unassigned; (+)), for which the Displacement in assay [4] was 70%; in assay [1], 15%; in [2], 0%; in [5], 34%.
A word on the Ki: it is a dissociation constant, usually derived from enzyme kinetics or from competition with a known ligand. For the molecule `Oc1cccc(C23CCCC[C@H]2CN(CC2CC2)CC3)c1` (single isomer, unassigned; (-)), the ED50 with Mus musculus was 2.2 mg/kg. The Ki was found to be 4.2 nM on Mu-type opioid receptor and 2.5 nM in assay [6]. The molecule further gave an ED2sec with Rattus norvegicus of 3 mg/kg.
For the molecule `CCCN1CCC2(c3cccc(O)c3)CCCC[C@H]2C1` (single isomer, unassigned; (-)) [listing 2 of 2 here], the affinity at Mu-type opioid receptor, expressed as Ki, was 473 nM.
Consider `Oc1cccc(C23CCCC[C@H]2CN(CCc2ccccc2)CC3)c1` (single isomer, unassigned; (+)), for which the Displacement in assay [3] is 19%; in [4], 74%; in assay [1], 53%; in assay [2], 8%.
With `CN1CC[C@]23c4c5ccc(O)c4O[C@H]2[C@@H](O)C=C[C@H]3[C@H]1C5` [MORPHINE], the ED50 in the assay on Mus musculus (setting [10]) came to 0.9 mg/kg. The ED2sec in the assay with Rattus norvegicus is 0.7 mg/kg.
Regarding `CC(C)=CCN1CC[C@]2(C)c3cc(O)ccc3C[C@H]1[C@H]2C` [(+)-PENTAZOCINE], in the assay on Mus musculus (setting [10]), the ED50 amounted to 2 mg/kg. Besides, the Ki came to 6.9 nM on Mu-type opioid receptor and 75 nM in assay [6]. The ED2sec in the assay on Rattus norvegicus amounted to 2.6 mg/kg.
For the molecule `C[C@H]1[C@H]2Cc3ccc(O)cc3[C@]1(C)CCN2CC1CC1` [CYCLAZOCINE], the ED50 in the assay on Mus musculus (setting [10]) stood at 0.07 mg/kg. Besides, the Ki turned out to be 1.2 nM on Mu-type opioid receptor and 1.3 nM in [6].
The molecule `Oc1cccc(C23CCCC[C@H]2CN(CC2CC2)CC3)c1` (single isomer, unassigned; (+)) [listing 2 of 2 here] returned an ED50 in the assay with Mus musculus of more than 50 mg/kg. Besides, the ED2sec in the assay with Rattus norvegicus was more than 50 mg/kg.
On to `Oc1cccc(C23CCCC[C@H]2CN(CCc2ccccc2)CC3)c1` (some centres not stated), for which the ED50 with Mus musculus (setting [10]) worked out at 0.3 mg/kg. Also, the ED2sec with Rattus norvegicus was found to be 0.08 mg/kg.
For the molecule `CCN1CCC2(c3cccc(O)c3)CCCC[C@H]2C1` (some centres not stated), the ED50 in the assay with Mus musculus (setting [10]) came out at 18.2 mg/kg. For the same molecule, the Ki at Mu-type opioid receptor came to 29 nM; in assay [6], 529 nM. Moreover, the ED2sec with Rattus norvegicus was more than 100 mg/kg.
As for `C=CCN1CCC2(c3cccc(O)c3)CCCC[C@H]2C1` (single isomer, unassigned; (+)), the Displacement in assay [3] was 15%; in assay [7], 42%; in assay [8] it was 16%; in assay [9] it was 2%.
Regarding `C=CCN1CC[C@]23c4c5ccc(O)c4O[C@H]2[C@@H](O)C=C[C@H]3[C@H]1C5` [NALORPHINE], the ED50 with Mus musculus (setting [10]) turned out to be 0.7 mg/kg. Besides, the figures for the Ki (at Mu-type opioid receptor; in assay [6]) were 6.5 nM and 15 nM, respectively. The molecule further came in with an ED2sec in the assay with Rattus norvegicus of more than 100 mg/kg.
In the case of `C=CCN1CCC2(c3cccc(O)c3)CCCC[C@H]2C1` (some centres not stated), the ED50 with Mus musculus (setting [10]) amounted to 1 mg/kg. For the same molecule, the ED2sec with Rattus norvegicus was determined as 1.4 mg/kg.
Take `CN1CCC2(c3cccc(O)c3)CCCC[C@H]2C1` (stereo in doubt; 13): the ED50 with Mus musculus came out at 0.5 mg/kg. In the assay on Rattus norvegicus, this molecule gave an ED2sec of 0.4 mg/kg.
For the molecule `CN1CCC2(c3ccccc3)CCCC[C@H]2C1` (some centres not stated), in the assay with Mus musculus (setting [10]), the ED50 was 3.5 mg/kg. For the same molecule, the ED2sec in the assay with Rattus norvegicus turned out to be 8.8 mg/kg.
Regarding `Oc1cccc(C23CCCC[C@H]2CN(CC2CC2)CC3)c1` (stereo in doubt; 29), in the assay on Mus musculus, the ED50 stood at 3.3 mg/kg. In the assay with Rattus norvegicus, this molecule showed an ED2sec of 5.6 mg/kg.
For `COc1cccc(C23CCCC[C@H]2CN(C)CC3)c1` (some centres not stated), the ED50 with Mus musculus (setting [10]) was 1.2 mg/kg. The ED2sec in the assay with Rattus norvegicus stood at 3.3 mg/kg.
Regarding `Oc1cccc(C23CCCC[C@H]2CN(CCc2ccccc2)CC3)c1` (single isomer, unassigned; (-)), the Ki at Mu-type opioid receptor came to 0.23 nM; in [6], 89 nM.
As for `CCCN1CCC2(c3cccc(O)c3)CCCC[C@H]2C1` (single isomer, unassigned; (+)), the Displacement in assay [3] was found to be 43%; in assay [4] it was 83%; in assay [2], 4%.
For the molecule `CN1CCC2(c3cccc(O)c3)CCCC[C@H]2C1` (single isomer, unassigned; (+)), the ED50 in the assay with Mus musculus was 0.4 mg/kg. Further, the inhibitory constant (Ki) at Mu-type opioid receptor stood at 0.96 nM; in [6], 61 nM. This molecule also registered an ED2sec with Rattus norvegicus of 0.3 mg/kg.
The corresponding values for `CN1CCC2(c3cccc(O)c3)CCCC[C@H]2C1` (single isomer, unassigned; (-)) are 2.1 mg/kg, 8.9 nM, 433 nM and 1.6 mg/kg.
On to `CC(C)=CCN1CCC2(c3cccc(O)c3)CCCC[C@H]2C1` (some centres not stated), for which, in the assay on Mus musculus (setting [10]), the ED50 is 1 mg/kg. The ED2sec with Rattus norvegicus was 1.5 mg/kg.
